Results published in ChEMBL document CHEMBL1140200, “Synthesis and pharmacological evaluation of a second generation of pyridothiadiazine 1,1-dioxides acting as AMPA potentiators” (Bioorg Med Chem, 2008).
Activity calls are given as the source filed them. No cut-off for these calls is given here.

What was measured:
Oocyte [1] = test: Potentiation of Wistar rat AMPA receptor expressed in Xenopus laevis oocytes assessed as 5-fold increase in amplitude of (S)-AMPA-induced current by two electrode voltage-clamp method; format: cell-based
Outline: (§1)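 Xenopus oocytes were injected with rat cortex poly(A+) mRNA (1 mg/mL) and kept 3–4 days at 18 °C in Barth's solution before voltage-clamp recording. (S)-AMPA alone was applied until two similar inward currents were obtained; their mean was set as 100%. Drug was bath-applied at successive increasing concentrations every 5 min 45 s, on 2–3 oocytes. EC2X and EC5X were interpolated as twofold and fivefold current increases; EC50 was taken at half-maximal potentiation.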

Oocyte [2] = test: Potentiation of Wistar rat AMPA receptor expressed in Xenopus laevis oocytes assessed as 2-fold increase in amplitude of (S)-AMPA-induced current by two electrode voltage-clamp method; format: cell-based; outline: as §1
Rattus norvegicus [3] = test: Toxicity in Wistar rat at 100 mg/kp, po; format: organism-based; details: in vivo
Rattus norvegicus [4] = test: Cognitive enhancing effect in Wistar rat assessed as improvement in juvenile recognition behavior at 100 mg/kp, po; format: functional, organism-based
Rattus norvegicus [5] = test: Cognitive enhancing effect in Wistar rat assessed as improvement in juvenile recognition behavior at 3 mg/kp, ip; format: functional, organism-based
Outline: (§2)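 Adult rats were housed individually for 2 days before testing. After 5-min habituation in the home cage, a 21-day juvenile was introduced for a 5-min session and investigation time T1 was recorded on video. Dosing was i.p. 1 min after that session. The same juvenile was reintroduced 120 min later for 5 min (T2). T2–T1 was analysed by one-way ANOVA; n = 8.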

Rattus norvegicus [6] = test: Cognitive enhancing effect in Wistar rat assessed as improvement in juvenile recognition behavior at 0.3 mg/kp, ip; format: functional, organism-based; outline: as §2
Oocyte [7] = test: Potentiation of Wistar rat AMPA receptor expressed in Xenopus laevis oocytes assessed as increase in amplitude of (S)-[…] current by two electrode voltage-clamp method relative to AMPA; format: cell-based; design: concentration or dose not given beside the values; outline: as §1
Rattus norvegicus [8] = test: Cognitive enhancing effect in Wistar rat at 100 mg/kp, po after 1 hr by one-trial object recognition test; format: functional, organism-based
Rattus norvegicus [9] = species: Rattus norvegicus; test: Cognitive enhancing effect in Wistar rat after 1 hr by one-trial object recognition test; format: functional, organism-based
Outline: (§3)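 Adult rats had three 3-min sessions 24 h apart. Two similar objects were presented in session 2. In the last session one object was replaced by a new one. Compound or vehicle was given i.p. 1 h before each session at 0.3, 1, 3 or 10 mg/kg. The read-out was the discrimination index (new − familiar exploration / total exploration) in the last session.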

Rattus norvegicus [10] = test: Cognitive enhancing effect in Wistar rat assessed as improvement in juvenile recognition behavior at 1 mg/kp, ip; format: functional, organism-based; outline: as §2
Rattus norvegicus [11] = test: Cognitive enhancing effect in Wistar rat at 10 mg/kp, ip after 1 hr by one-trial object recognition test; format: functional, organism-based; outline: as §3
Rattus norvegicus [12] = test: Cognitive enhancing effect in Wistar rat at 3 mg/kp, ip after 1 hr by one-trial object recognition test; format: functional, organism-based; outline: as §3
[13] = Lipophilicity, log P by shake flask method; format: physicochemical; details: octanol/water
Outline: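 Partition coefficient was measured between 1-octanol and phosphate buffer, pH 7.40, by shake-flask, using 1×10^-4 M stock drug solutions in octanol or buffer. Drug concentration after partition was measured by UV spectrophotometry at maximum absorbance.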

Compound | EC (Oocyte [1]) [µM] | EC (Oocyte [2]) [µM] | Activity (Oocyte [7]) [%] | further results
CCN1CNS(=O)(=O)c2cc(Cl)cnc21 | 44 | 20 | 1090 | Activity (Rattus norvegicus [3]): Non-toxic; Activity (Rattus norvegicus [4]): inactive; Activity (Rattus norvegicus [5]): Active; Activity (Rattus norvegicus [6]): Active; Activity (Rattus norvegicus [8]): inactive; Activity (Rattus norvegicus [9]): Dose-dependent effect; Activity (Rattus norvegicus [10]): Active; Activity (Rattus norvegicus [11]): Active; Activity (Rattus norvegicus [12]): Active
CCN1CNS(=O)(=O)c2ncccc21 |  |  |  | logP [13]: 0.12
CCN1CNS(=O)(=O)c2cc(Br)ccc21 | 78 | 29 | > 1100 | 
CN1CNS(=O)(=O)c2cccnc21 | 500 | 200 |  | 
CCN1CN(C)S(=O)(=O)c2ncccc21 | 96 | 38 |  | 
Cc1cnc2c(c1)N(C)CNS2(=O)=O | > 300 | 146 |  | 
CC1Nc2ccc(Cl)cc2S(=O)(=O)N1 (stereo not drawn) | 509 | 134 | > 700 | 
CCN1CN(C)S(=O)(=O)c2cc(Cl)cnc21 | 335 | 110 |  | 
NS(=O)(=O)c1cc2c(cc1Cl)NC(C1CC3C=CC1C3)NS2(=O)=O (stereo not drawn) | 9.8 | 1.6 | 844 | 

The next lines start with results.

EC (Oocyte [1]) [µM] | EC (Oocyte [2]) [µM] | Activity (Oocyte [7]) [%] | Compound | further results
51 | 21 |  | CN1CNS(=O)(=O)c2ncccc21 | 
> 300 | 160 |  | CCN1CNS(=O)(=O)c2cc(Br)cnc21 | 
> 300 | 86 |  | CCN1CN(C)S(=O)(=O)c2ncc(C)cc21 | 
81 | 21 |  | CN1CNS(=O)(=O)c2cc(Cl)cnc21 | 
> 1000 | > 1000 |  | CCN1CNS(=O)(=O)c2cc(C)cnc21 | 
> 300 | 116 |  | CCN1CNS(=O)(=O)c2ncc(C)cc21 | logP [13]: 0.41
95 | 25 | > 1300 | CCN1CNS(=O)(=O)c2cc(C)ccc21 | 
78.2 | 24.6 | 1260 | O=S1(=O)N[C@H]2CCCN2c2ccccc21 | 
300 | 123 | > 422 | CCN1CNS(=O)(=O)c2cc(F)cnc21 | 
 | > 100 |  | CN1CNS(=O)(=O)c2cc(F)cnc21 | 
